Results taken from paper PMC6911266 (Nature, 2019).
Where a chain is given by its changes, count along the chain named. Values joined by “and” are separate entries in the source; they are usually repeats but may differ in a detail not shown here. Identical values can stand only once.

Assays:
PfCRT 7G8 [1] = molecular target: T1, PfCRT 7G8 (Plasmodium falciparum, UniProt W7FI62); test: Equilibrium dialysis binding, PfCRT variant in nanodiscs; conditions: for Bmax, binding at pH 5.5 / Bmax, binding at pH 7.5: equilibrium dialysis
T1 sequence (W7FI62 1-424): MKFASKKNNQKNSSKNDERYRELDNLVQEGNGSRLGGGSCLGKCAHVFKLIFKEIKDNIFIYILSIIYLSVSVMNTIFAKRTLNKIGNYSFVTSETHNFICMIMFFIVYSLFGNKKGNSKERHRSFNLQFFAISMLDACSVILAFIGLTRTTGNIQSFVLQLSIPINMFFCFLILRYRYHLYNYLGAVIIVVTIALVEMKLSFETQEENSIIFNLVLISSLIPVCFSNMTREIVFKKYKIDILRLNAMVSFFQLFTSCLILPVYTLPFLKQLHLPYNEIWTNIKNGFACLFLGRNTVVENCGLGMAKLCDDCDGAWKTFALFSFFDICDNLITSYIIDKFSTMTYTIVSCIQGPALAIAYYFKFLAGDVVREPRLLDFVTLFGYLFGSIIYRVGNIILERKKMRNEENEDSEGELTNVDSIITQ

[2] = tested on: P. falciparum WT (3D7) parasite line; test: [3H]-drug accumulation assay in cultured parasites; type: cell-based, Plasmodium falciparum; conditions: 60 min, trophozoites
In short: (§1)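 Sorbitol-synchronized early trophozoites (24–26 h) were magnet-purified and resuspended in bicarbonate-free RPMI 1640 (25 mM HEPES, 10 mM glucose, 0.2 mM hypoxanthine, pH 7.4), counted by hemocytometer. They were mixed with an equal volume of radiolabelled drug (10 nM [3H]-CQ before mixing) for 1 h at 37°C, spun through dibutyl phthalate, then scintillation counted. CAR was internal/external drug, corrected for uninfected erythrocytes, per 10^6 cells at 75 fl; 4–6 assays in duplicate.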

[3] = tested on: P. falciparum parasites with PfCRT haplotypes/mutations; conditions: cited from earlier work; for Associated Phenotype, mutation C350R: haplotype 7G8+C350R, this study; for Associated Phenotype, mutation C350R / Associated Phenotype, mutation C72S / Associated Phenotype, mutation F145I / Associated Phenotype, mutation G353V / Associated Phenotype, mutation H97Y / Associated Phenotype, mutation I218F / Associated Phenotype, mutation M343L / Associated Phenotype, mutation T93S / Associated Phenotype, mutation A220S / Associated Phenotype, mutation I356T/L / Associated Phenotype, mutation N326S/D / Associated Phenotype, mutation M74I / Associated Phenotype, mutation N75E / Associated Phenotype, mutation Q271E / Associated Phenotype, mutation R371I / Associated Phenotype, mutation K76T: field; for Associated Phenotype, mutation C72S: haplotype 7G8; for Associated Phenotype, mutation C101F: haplotype Dd2+C101F, lab; for Associated Phenotype, mutation F145I: haplotype Dd2+F145I; for Associated Phenotype, mutation G353V: haplotype Dd2+G353V; for Associated Phenotype, mutation H97Y: haplotype Dd2+H97Y; for Associated Phenotype, mutation I218F: haplotype Dd2+I218F; for Associated Phenotype, mutation M343L: haplotype Dd2+M343L; for Associated Phenotype, mutation T93S: haplotype Dd2+T93S; for Associated Phenotype, mutation A220S / Associated Phenotype, mutation I356T/L / Associated Phenotype, mutation N326S/D: haplotype Dd2/7G8; for Associated Phenotype, mutation M74I / Associated Phenotype, mutation N75E / Associated Phenotype, mutation Q271E / Associated Phenotype, mutation R371I: haplotype Dd2; for Associated Phenotype, mutation K76T: haplotype Dd2 and 7G8
PfCRT Dd2 [4] = molecular target: T2, PfCRT Dd2 (Plasmodium falciparum, UniProt Q9N623, A220S/I356T/K76T/M74I/N326S/N75E/Q271E/R371I); test: Equilibrium dialysis binding, PfCRT variant in nanodiscs; conditions: for Bmax, binding at pH 5.5 / Bmax, binding at pH 7.5: equilibrium dialysis
T2 sequence (Q9N623 1-424 M74I/N75E/K76T/A220S/Q271E/N326S/I356T/R371I): T1 sequence (W7FI62 1-424) with S72C, M74I, N75E, Q271E, D326S, L356T, R371I

PfCRT 7G8+F145I = molecular target: T3, PfCRT 7G8+F145I (Plasmodium falciparum, UniProt W7FI62, F145I); test: Transport; type: biochemical; conditions: for 1-min uptake, transport in proteoliposomes: 100 nM [3H]-drug, inwardly-directed pH gradient; for Vmax, transport in proteoliposomes: initial rates over 3 s, Michaelis-Menten fit; for transport activity (in words): proteoliposomes
T3 sequence (W7FI62 1-424 F145I): T1 sequence (W7FI62 1-424) with F145I

[5] = tested on: P. falciparum 7G8^7G8+C350R parasite line; test: Parasite drug susceptibility assay; type: cell-based, Plasmodium falciparum; conditions: Plasmodium falciparum, 7G8, 72 h
In short: (§2)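 Asynchronous asexual blood-stage parasites were seeded at 0.3% parasitemia and 1% hematocrit into 2-fold, 10-point test compound dilutions. Incubation was 72 h at 37°C under 5% O2/5% CO2/90% N2. Final parasitemia was read by flow cytometry. IC50 came from nonlinear regression, 4 independent assays in duplicate, with two-tailed Mann-Whitney U tests.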

[6] = tested on: P. falciparum WT (3D7) parasite line; test: Parasite drug susceptibility assay; type: cell-based, Plasmodium falciparum; conditions: Plasmodium falciparum, 3D7, 72 h
In short: as §2

[7] = tested on: P. falciparum 7G8^7G8+C350R parasite line; test: [3H]-drug accumulation assay in cultured parasites; type: cell-based, Plasmodium falciparum; conditions: 60 min, trophozoites
In short: as §1

PfCRT 7G8 [8] = molecular target: T1, PfCRT 7G8; test: Scintillation proximity assay; type: binding; conditions: for competition of [3H]-Arg binding (in words): 125 nM [3H]-Arg, 1 μM CQ or PPQ, 0.1 μM amodiaquine, 1 mM Arg, Lys or Leu; for EC50: half-maximal binding constant (EC50), isotopic dilution, SPA, nanodiscs, pH 7.5, isotopic dilution of [3H]-CQ or [3H]-PPQ
[9] = tested on: P. falciparum 7G8^7G8 parasite line; test: Parasite drug susceptibility assay; type: cell-based, Plasmodium falciparum; conditions: Plasmodium falciparum, 7G8, 72 h
In short: as §2

PfCRT Dd2 [10] = molecular target: T2, PfCRT Dd2; test: Transport; type: biochemical; conditions: for transport activity (in words): proteoliposomes
[11] = binding at pH 5.5, equilibrium dialysis, pH 5.5
[12] = binding at pH 7.5, equilibrium dialysis, pH 7.5

Structure (SMILES) | Kd (PfCRT 7G8 [1]; [11]) | Kd (PfCRT 7G8 [1]; [12]) | Bmax, binding at pH 5.5 (PfCRT 7G8 [1]; pH 5.5) | Bmax, binding at pH 7.5 (PfCRT 7G8 [1]; pH 7.5) | Associated Phenotype, mutation C350R [3] | Associated Phenotype, mutation C72S [3] | Associated Phenotype, mutation C101F [3] | Associated Phenotype, mutation F145I [3] | Associated Phenotype, mutation G353V [3] | Associated Phenotype, mutation H97Y [3] | Associated Phenotype, mutation I218F [3] | Associated Phenotype, mutation M343L [3] | Associated Phenotype, mutation T93S [3] | Associated Phenotype, mutation A220S [3] | Associated Phenotype, mutation I356T/L [3] | Associated Phenotype, mutation N326S/D [3] | Associated Phenotype, mutation M74I [3] | Associated Phenotype, mutation N75E [3] | Associated Phenotype, mutation Q271E [3] | Associated Phenotype, mutation R371I [3] | further results
CCN(CC)CCCC(C)Nc1ccnc2cc(Cl)ccc12 (centres unmarked) [CQ, chloroquine] | 210 ± 60 nM | 280 ± 60 nM | 0.40 ± 0.03 mol CQ/mol PfCRT | 0.38 ± 0.02 mol CQ/mol PfCRT | S | R | S | S | S | PPQ-R (CQ-R) | R low | S | PPQ-R (CQ-R) | R | R | R | R | R | R | R | [3H]-CQ CAR (cellular accumulation ratio) ([2]; 5 nM [3H]-CQ): 876.7 ± 38.7; Associated Phenotype, mutation K76T [3]: R; Kd (PfCRT Dd2 [4]; [11]): 200 ± 40 nM; Kd (PfCRT Dd2 [4]; [12]): 310 ± 40 nM; Bmax, binding at pH 5.5 (PfCRT Dd2 [4]; pH 5.5): 0.42 ± 0.04 mol CQ/mol PfCRT; Bmax, binding at pH 7.5 (PfCRT Dd2 [4]; pH 7.5): 0.38 ± 0.01 mol CQ/mol PfCRT; 1-min uptake, transport in proteoliposomes (PfCRT 7G8+F145I): 0.24 ± 0.05 nmol/mg; Vmax, transport in proteoliposomes (PfCRT 7G8+F145I): 63.01 ± 3.57 nmol/mg/min; transport activity (in words) (PfCRT 7G8+F145I): reduced uptake; IC50 [5]: 6.9 ± 0.3 nM; IC50 [6]: 12.2 ± 0.5 nM; [3H]-CQ CAR (cellular accumulation ratio) ([7]; 5 nM [3H]-CQ): 406.4 ± 22.4; competition of [3H]-Arg binding (in words) (PfCRT 7G8 [8]): effectively competed; EC50 (PfCRT 7G8 [8]): ~300 nM and 297 nM; IC50 [9]: 83 ± 7.5 nM; 1-min uptake, transport in proteoliposomes (PfCRT Dd2 [10]; 100 nM [3H]-drug, 1 min, inwardly-directed pH gradient): 3.33 ± 0.22 nmol/mg; Vmax, transport in proteoliposomes (PfCRT Dd2 [10]; initial rates over 3 s, Michaelis-Menten fit): 91.37 ± 2.79 nmol/mg/min; transport activity (in words) (PfCRT Dd2 [10]): robust transport activity
Clc1ccc2c(N3CCN(CCCN4CCN(c5ccnc6cc(Cl)ccc56)CC4)CC3)ccnc2c1 [PPQ, piperaquine] | 90 ± 20 nM | 220 ± 40 nM | 0.40 ± 0.01 mol CQ/mol PfCRT | 0.40 ± 0.02 mol CQ/mol PfCRT | R low | S | R | R | R mod. | PPQ-R (CQ-R) | R | R low | PPQ-R (CQ-R) | S | S | S | S | S | S | S | [3H]-PPQ CAR (cellular accumulation ratio) ([2]; 20 nM [3H]-PPQ): 2123.8 ± 72.2; Associated Phenotype, mutation K76T [3]: S; Kd (PfCRT Dd2 [4]; [11]): 80 ± 10 nM; Kd (PfCRT Dd2 [4]; [12]): 220 ± 30 nM; Bmax, binding at pH 5.5 (PfCRT Dd2 [4]; pH 5.5): 0.39 ± 0.01 mol CQ/mol PfCRT; Bmax, binding at pH 7.5 (PfCRT Dd2 [4]; pH 7.5): 0.39 ± 0.02 mol CQ/mol PfCRT; 1-min uptake, transport in proteoliposomes (PfCRT 7G8+F145I): 1.41 ± 0.12 nmol/mg; Vmax, transport in proteoliposomes (PfCRT 7G8+F145I): 109.30 ± 7.27 nmol/mg/min; transport activity (in words) (PfCRT 7G8+F145I): substantially increased; IC50 [5]: 29.5 ± 1.6 nM; IC50 [6]: 16.2 ± 1.3 nM; [3H]-PPQ CAR (cellular accumulation ratio) ([7]; 20 nM [3H]-PPQ): 1207.4 ± 119.8; competition of [3H]-Arg binding (in words) (PfCRT 7G8 [8]): effectively competed; EC50 (PfCRT 7G8 [8]): ~190 nM and 190 nM; IC50 [9]: 21.4 ± 1 nM; transport activity (in words) (PfCRT Dd2 [10]): Minimal
